Data published in the EternaBench riboswitch data.

Tested on: MS2 coat protein
Test: apparent Kd, MS2 coat protein; higher = weaker binding; RNA-MaP array; FMN 200 µM where present
Method in brief: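 Designs were transcribed by stalled E. coli RNA polymerase on Illumina sequencing-chip clusters. They were titrated with SNAP-549-labelled MS2 coat protein from 0.7 or 1.5 nM, doubling to 3 µM, without and then with constant ligand. Buffer: 100 mM Tris-HCl pH 7.5, 80 mM KCl, 4 mM MgCl2, BSA, DTT, yeast tRNA, Tween-20. Green signal was normalised to red-channel RNA signal and control-cluster median Fmax. Apparent Kd is the median of filtered per-cluster binding-curve fits.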

[1] = designed as: ON switch for flavin mononucleotide, no ligand
[2] = ligand present: flavin mononucleotide, designed as: ON switch for flavin mononucleotide
[3] = designed as: OFF switch for flavin mononucleotide, no ligand
[4] = ligand present: flavin mononucleotide, designed as: OFF switch for flavin mononucleotide

Sequence | apparent Kd [1] [nM] | apparent Kd [2] [nM] | apparent Kd [3] [nM] | apparent Kd [4] [nM]
CAGCGAUAGCUGAAUGGUACAUGGGAGGAUAUGGGUUACAUGAGGAUCACCCAUGUUAAAUAAUACUAGAAGGCCCAUGUACCU | 16.5 | 4.55 |  | 
CACGGUGAUGUAGGAUAUAUGCUGGAAUACAGCAUAGAAGGACAUGAGGAUCACCCAUGUAAAGUGUCUCCAAAUAACACCGUG |  |  | 31.1 | 77
AACUAUGAAUUGAUAGUGUCUGACAGAAGGCAAUAGGUUGUGACCGACAUGAGGAUCACCCAUGUUGAGGAUAUGUCUAGCUAC |  |  | 53.2 | 366
GAGGAGCAAGGAUAUACGAGGAUAUGGUAGGUUGGAGAGUGACAUGAGGAUCACCCAUGUAGAAGGUGCGAGGG |  |  | 66.7 | 55.9
GCAUAUCAGGGAGGAUAUGACAUGAGGAUCACCCAUGUAAUUAUGGCUCUGUCAGAAGGCCCAUCGUCACUAUAGUGACGAGAC |  |  | 370 | 139
AAAUAGUUAGGAUAUACAUGAGGAUCACCCAUGUGGACUGAUGGCGCUUGAUUCAGUGGUAGAAGGGACUCAAA |  |  | 45.9 | 69.2
CGAUAUUAUGCAGGAUAUCUUUCUUGAAUGAGGAGAGAAGGGCAUAGGGAGACAUAAGCCUUAUUACAUGAGGAUCACCCAUGU |  |  | 10.9 | 9.5
CCCACGAAAGUCGAACGAUGUAGCAGAAGGACAUGAGGAUCACCCAUGUCAGCUGUAACAGCCAUGUAGGAUAUGCUACAUCCC |  |  | 5.24 | 6.88
GGAUAGGACAGAGGAUAUACGUGCUAGAGAUACUAGCAAAAUUUCCUCACAUGAGGAUCACCCAUGUAGAAGGCUGUCCUAUAG |  |  | 16.7 | 432
ACUCGUGGACAGAAGGCGACAUGAGGAUCACCCAUGUUGGCUCGGGUAUGACCAAUCCGCAUGAUCGAGGAUAUGUCUGCGGGC |  |  | 326 | 16.1
GGAUGACAAAGUCAUCCUUAACGAACAUGAGGAUCACCCAUGUAGGAUAUGCUACUCAAAGAGUAGCAGAAGGACAUGUGCCUU |  |  | 35 | 242
GCAUGCGUUCGAGGAUAUCGGUGAGAAACGGAACGAGAAGGCGAUCGAAUGUCUCAUCUUAUGAACAUGAGGAUCACCCAUGUA | 299 | 83.2 |  | 
CUUGUGUUAGGAUAUGCGCCCUGCAAAAGCAAGGCCAGAGAGCAGAAGGAACAUGAGGAUCACCCAUGUGUGAC |  |  | 55.8 | 57.7
GUUAAGGUAGGAUAUACGAUAAUAUAGGGUAGAUAUAGAACACAUGAGGAUCACCCAUGUAGAAGGACCAAUUG |  |  | 29.5 | 88.9
UUAUUAUAUAUAGGAUAUUGAUGUAAUUUAUUUCAAGAAGGAUAUACAUGAGGAUCACCCAUGUUGGAUAGGGUUAGUUUGUUU | 86.5 | 154 |  | 
GGUGGGAAGUAAGGAUAUCGGCCAUAGUUAGGGCGAGAAGGUACAUGAGGAUCACCCAUGUCGUCGCUAGGGACGGGUCCGGCC |  |  | 6.54 | 6.96
CGUAUGUCAGGAUAUGCGUAUGCCGCCCAGAACGGGCAGCAGCAGAAGGGACAUGAGGAUCACCCAUGUUCGGG |  |  | 68.3 | 73.1
GUAGCAUAUGAUUUACAUGAGGAUCACCCAUGUAUCAUGGGUAAGGAUAUUGAUGUUAUGUUAAUCAAGAAGGUACUAUGCUAC | 281 | 18.9 |  | 
AUAAUUAUAUAUUUGGCAAGAAUCAGAAGGCGUUACAUGAGGAUCACCCAUGUUUUGUAUAGUAACGAGGAUAUGAUAUGGAAA |  |  | 16.3 | 12.7
AAACUGCAGAAGAUAAUAAUGAAUACAUGAGGAUCACCCAUGUAGGAUAUCGUCAGGAAUACUGACGAGAAGGACAUACUGCAG |  |  | 14.3 | 15.6
UCUCGGUGUUCAGGAUAUGCAUCAAGGUUGUACGCAGAAGGGAACAUGAGGAUCACCCAUGUGUCCGAGCUGGGACGAGGGACG |  |  | 37.9 | 188
UUGAUUAUACAAGGAUAUCAAUUGUAUACAAGUCUUACAUGAGGAUCACCCAUGUUAAAUUUUUUUGAGAAGGUGUGUUUUCAG | 32.2 | 29.5 |  | 
GUAUUACAUGAGGAUCACCCAUGUGAGGAUAUCGAUGUAACUAGCAGCGUGCGGGACUCGAGAAGGCACUUGGA |  |  | 49.1 | 142
GCGUCAGAAUUAAUUGUGACAUACAGAAGGCAAUAGUUUAUUUCAGACAUGAGGAUCACCCAUGUUGAGGAUAUGUAUUUACUC |  |  | 8.92 | 7.82
UGUGCCUCGAGAGGAUAUUACAUGAGGAUCACCCAUGUAACAGAGGUGGAAACACCUCUGAAAUGUAAGAAGGCUCGAGGCACA |  |  | 19.1 | 29.6
UAAGCGCAGGAGAAGGGCACUGGACGCUCGCUACAUGAGGAUCACCCAUGUGCAGGAUAUCCGGCGCCGCCCGCAAACUCGGCG |  |  | 5.14 | 13.3
GGUAGAGAGCAGGAUAUCUUGGGUAAGUAUUGUAGAGAAGGGCUCACAUGAGGAUCACCCAUGUGGUCCAAGAU |  |  | 13.9 | 29.8
GUCCGGAGGGAGAAGGGCUAGGAGGUCCAGCUUAUGUGUGUUGCAACAUGAGGAUCACCCAUGUAGCAGGAUAUCCCUUUUACA |  |  | 47 | 233

Sequence | apparent Kd [1] [nM] | apparent Kd [2] [nM] | apparent Kd [3] [nM] | apparent Kd [4] [nM]
GUGCCUUGGGAGAAGGCAGUAUGCAAAGCAUUCUGAGGAUAUCCAUACCGGAAACGGACAUGAGGAUCACCCAUGUGGCACAAA | 18.5 | 7.52 |  | 
ACGGCAGUCAGAGGAUAUGGUUACAUGAGGAUCACCCAUGUCAAGGGUCUAAUUAAGUAUAACUACUAGAAGGCUGAAGGCCUA |  |  | 154 | 113
CGAUCGGAAGGAUAUACACCUCACGUCAAACGGACAACCGGACAUGAGGAUCACCCAUGUAGAAGGUCCAAAAU |  |  | 72.6 | 238
AUUUAAAAGUCAGGAUAUGGUAGAUUAUUCUUAUCAGAAGGGAUUAUUAUACUCAAGUACAUGAGGAUCACCCAUGUUAAAUCA | 18.1 | 10.2 |  | 
AAAUAACAUGAGGAUCACCCAUGUGCUGGAUAUGCAGGAUAUGGGCGGCGGGAGCGCGGCCCAGAAGGGCAGCUCC | 100 | 113 |  | 
UGUACGGACAUGAGGAUCACCCAUGUAACCAAGCAGUUGGUACAGGAUAUCGCUUAAUAACUAAGCGAGAAGGGUGGUUCUGCA | 32.5 | 63.4 |  | 
AUUUUUAAGGUAGGAUAUAGUAUGAUGGUUUAAUUAGAAGGAUCUCACAUGAGGAUCACCCAUGUAAUAGGAUUACCCAUGUAU |  |  | 53.7 | 33.3
GGUGUGAGGCAGGAUAUGCUAUAUGUUCGUAAUGCAGAAGGGUCUACAUGAGGAUCACCCAUGUGUGCGGUUGA |  |  | 172 | 413
CGGCAAUGACGAGGAUAUAGACAUGAGGAUCACCCAUGUAACAGUAUUACAGGGCGUCUUCUCAGCUAGAAGGCGUUCUAUGCC |  |  | 37.3 | 88.4
CCGAUGAUAGGACAGGAUAUGACUGUCGUCACAUGAGGAUCACCCAUGUCCCGGCAAUGCCACCGUUAGAAGGGUCCUAUCUCGG | 13.1 | 13 |  | 
AAAUCAGUAGGAUAUACGAUUUUAUACUAGAUAGAGGAACCACAUGAGGAUCACCCAUGUAGAAGGACUAGAUA |  |  | 14.6 | 14.9
AAGUUUGUACGAGGAUAUCAGUUGUAUCUAAAUUCAACAUGAGGAUCACCCAUGUUGCAAUAGGGUGAGAAGGCGUGUGGGCAA | 44.6 | 37.9 |  | 
AACUCACAUGAGGAUCACCCAUGUGAGGAUAUAUUAUUAUGGCUGUUAUGCUGUAGUGGUAGAAGGCGCGUGAU |  |  | 33.2 | 28.7
CCGGAAACGGGUAGCCUGACAUGAGGAUCACCCAUGUGAUCAGAGGAUAUGGAUCCUAAUUGGAUCCAGAAGGCUGUUGGCUAC | 73.4 | 27.5 |  | 
CGCACUUAGCGAGGAUAUGUUAAACAUGAGGAUCACCCAUGUGAUUUAGUAUCAAUUUUAGUGAAACAGAAGGCGCUUAGUGCG |  |  | 17.6 | 14.9
UCGAUCGGAGGAUAUGCUAAUGCAACUACUGCAGUUUCAAAACAUGAGGAUCACCCAUGUAGAAGGCCGAUAUA |  |  | 17 | 15.6
UUUUAGGCAGGAUAUACAUUUUUUUUAUUAUCCUCAUUAUUACAUGAGGAUCACCCAUGUAGAAGGGCCAUUUU |  |  | 48.1 | 50.2
GAGUUUACGUUUGACACUUAGCGAGAGGAUAUGGAAAACAAGACAUGAGGAUCACCCAUGUACUAUCAGAAGGCUCGAGUACGA | 8.92 | 5.69 |  | 
CUGCUCCGUGUAGGAUAUGCGUACAACCAAUAUGCAGAAGGACAUGAGGAUCACCCAUGUAUGUUAUUAUCACGUGAAGCGUCC |  |  | 22.3 | 61.1
CUUAUGUGAGGAUAUGGUGUUGGCCACAGGAAAAAGAUCCUCCAGAAGGCACAUGAGGAUCACCCAUGUAGUGA |  |  | 39.7 | 147
UCCUCACAUGAGGAUCACCCAUGUCAGGAUAUAGGAGAUGGCAGAAAUCCUGCCAUCGCUAGAAGGGACUGGCA |  |  | 43.8 | 154
GGAAGACAAAGUCUUCCUAUUCGAACAUGAGGAUCACCCAUGUAGGAUAUGCUACUCAAAGAGUAGCAGAAGGACAUGUGCUUU |  |  | 34.8 | 160
AACACAACAUGAAACAUGAGGAUCACCCAUGUUGUUUGUAAUCAGGAUAUGAUUUUAAUAAUGAAUUAGAAGGGAUAUGGAUUU | 28.9 | 36.9 |  | 
AAAUUUAACGAAGGAUAUGGUUACAUGAGGAUCACCCAUGUAUAUUUUGUGAUCUUGUUAAAGUACCAGAAGGUCGUAUACAUA |  |  | 173 | 400
ACCACAGACCAGAAGGGUGAUCGGCCAUGAUACACAGGAUAUGGUCACAUGAGGAUCACCCAUGUAUGGGUUGUGUGACCCAGC | 70 | 91.7 |  | 
GUAGCAUACUGAGGAUAUUCAUACCGGAAACGGACAUGAGGAUCACCCAUGUGGCGAAAGCCUUUGGAGAAGGCAGAAUGCUAC | 13.7 | 13.7 |  | 
AAACACGGACAUGAGGAUCACCCAUGUGGCGAAAGCCUUGGGAGAAGGCCGUAUGCAAAGCAUACGGAGGAUAUUCAUACCGUG | 1410 | 67.9 |  | 
